This is an account of results in publication PMC3806331 (Journal of natural products, 2013).

Read-outs that look alike come from different tables or passages of the source.

In general, IC50 refers to the concentration needed to halve the response being measured.

Series [1] has as its system HT-29 human colon cancer cell line. Description: SRB cytotoxicity assay, HT-29. It counts as cell-based. Conditions: HT-29, 72 h, read-out: IC50 HT-29 72 h. For orientation: Sulforhodamine B stains cellular protein and so reports cell mass.
Series [2] deals with Raji human Burkitt's lymphoma cells. Description: MTS growth inhibition assay, Raji cells. It counts as cell-based. (In general: Tetrazolium dyes change colour on reduction, which living cells bring about.)
In series [3] the test system is immunodeficient female NCr nu/nu mice. Description: Toxicity to mice in the hollow fiber assay. Format: in vivo. The gist of the method:
(§1)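 HT-29 cells (1 × 10^6 per mL), alongside other human cancer lines, grown in hollow fibers implanted ip and sc in immunodeficient female NCr nu/nu mice. Test compound given by ip injection once daily: first run at 5, 10, 15, 30 mg/kg in 30% cyclodextrin; repeat run at 0.5, 1, 2 mg/kg. Positive controls: bortezomib 1 mg/kg ip (first run); paclitaxel 5 mg/kg ip (repeat run).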

In series [4] the test system is HT-29 human colon cancer cells. Kind of series: In vivo hollow fiber assay, HT-29. Conditions: HT-29 in hollow fibers in mice, any dose, ip once daily. The gist of the method:
as §1

The subject of series [5] is quinone reductase in Hepa 1c1c7 murine hepatoma cell line. Kind of series: Quinone reductase induction assay. Format: cell-based. As to conditions: Mus musculus, Hepa-1c1c7, read-out: CD (concentration required to double quinone reductase activity), Hepa 1c1c7 cells; average ± SD, three independent experiments.
Series [6] concerns 697 human acute lymphoblastic leukemia cells. Kind of series: MTS growth inhibition assay, 697 cells. Format: cell-based. Conditions: read-out: IC50 values in 697 cells (range).

For the compound `CC1(C)O[C@@H]2Oc3ccc(C(=O)/C=C/c4ccccc4)c(O)c3[C@@H]2[C@H]1O` [Compound 11, (+)-tephrosone], the IC50 was greater than 10 µM in series [1]; greater than 10 µM in series [2] (48 h, read-out: IC50 Raji 48 h); greater than 10 µM in series [2] (72 h, read-out: IC50 Raji 72 h).
As for `C=C(C)[C@H]1Cc2c(ccc3c2O[C@@H]2COc4cc(OC)c(OC)cc4[C@]2(O)C3=O)O1` [Compound 7, cis-(6aβ,12aβ)-hydroxyrotenone], the toxicity to mice entry in series [3] (ip 0.5, 1 and 2 mg/kg once daily) is on record as “no noticeable toxicity”. Moreover, the lethality to mice result in series [3] (ip 5, 10, 15 and 30 mg/kg once daily) is given as “lethal”. Also, the “net reduction of relative percent cell growth” value in series [4] is listed as “No effect”.
With `COc1ccc2c(c1/C=C/C(C)(C)O)O[C@H](c1ccccc1)CC2=O` [Compound 4, (2S)-2,3-dihydrotephroapollin C], the IC50 in series [1] is greater than 10 µM; in series [2] (48 h, read-out: IC50 Raji 48 h), greater than 10 µM; in series [2] (72 h, read-out: IC50 Raji 72 h) it was greater than 10 µM.
Consider `COc1cc2c(c(O)c1C(=O)/C=C/c1ccccc1)[C@H]1[C@@H](O2)OC(C)(C)[C@@H]1OC(C)=O` [Compound 10, (+)-tephropurpurin], for which the IC50 is greater than 10 µM in series [1]; greater than 10 µM in series [2] (48 h, read-out: IC50 Raji 48 h); greater than 10 µM in series [2] (72 h, read-out: IC50 Raji 72 h).
On to `COc1ccc2c(c1C1=COC(C)(C)C1=O)O[C@H](c1ccccc1)CC2=O` [Compound 3, (2S)-2,3-dihydrotephroglabrin], for which, in series [5], the EC (2-fold induction) is less than 10 µM. In addition, the half-inhibitory concentration (IC50) in series [1] was greater than 10 µM; in series [2] (48 h, read-out: IC50 Raji 48 h), greater than 10 µM; in series [2] (72 h, read-out: IC50 Raji 72 h) it was greater than 10 µM.
`COc1cc2c(cc1OC)[C@]1(O)C(=O)c3ccc4c(c3O[C@@H]1CO2)C=CC(C)(C)O4` [Compound 9, tephrosin]: the IC50 in series [6] fell in the range of 5.4 to 9 µM.
In the case of `COc1ccc2c(c1/C=C/C(C)(C)OC)O[C@H](c1ccccc1)CC2=O` [Compound 6, (2S)-7-methoxy-8-(3-methoxy-3-methyl-but-1-enyl)flavanone], the EC (2-fold induction) in series [5] was less than 10 µM. Besides, the IC50 in series [1] is greater than 10 µM; in series [2] (48 h, read-out: IC50 Raji 48 h), greater than 10 µM; in series [2] (72 h, read-out: IC50 Raji 72 h), greater than 10 µM.
